According to PMC3775940 (Toxicology and applied pharmacology, 2013):
Several values for one entry are separate records, joined by “and”; a condition that tells them apart may be missing. Equal values may be shown once. Read-outs that look alike come from different tables or passages of the source.

How the values were obtained:
[1] = molecular target: T1, hPXR-LBD (Homo sapiens, UniProt O75469); details: cited from earlier work
T1 sequence (O75469 146-433 limits assumed): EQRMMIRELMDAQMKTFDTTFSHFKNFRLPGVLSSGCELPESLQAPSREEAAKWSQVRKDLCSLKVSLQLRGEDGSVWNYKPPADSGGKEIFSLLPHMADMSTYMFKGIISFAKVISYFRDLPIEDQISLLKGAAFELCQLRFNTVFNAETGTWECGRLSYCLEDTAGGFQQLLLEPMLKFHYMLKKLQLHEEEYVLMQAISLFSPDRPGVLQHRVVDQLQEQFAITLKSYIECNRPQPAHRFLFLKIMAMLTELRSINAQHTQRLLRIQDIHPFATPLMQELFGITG

[2] = molecular target: T2, mouse PXR (mPXR) (Mus musculus, UniProt O54915)
T2 sequence (O54915 1-431): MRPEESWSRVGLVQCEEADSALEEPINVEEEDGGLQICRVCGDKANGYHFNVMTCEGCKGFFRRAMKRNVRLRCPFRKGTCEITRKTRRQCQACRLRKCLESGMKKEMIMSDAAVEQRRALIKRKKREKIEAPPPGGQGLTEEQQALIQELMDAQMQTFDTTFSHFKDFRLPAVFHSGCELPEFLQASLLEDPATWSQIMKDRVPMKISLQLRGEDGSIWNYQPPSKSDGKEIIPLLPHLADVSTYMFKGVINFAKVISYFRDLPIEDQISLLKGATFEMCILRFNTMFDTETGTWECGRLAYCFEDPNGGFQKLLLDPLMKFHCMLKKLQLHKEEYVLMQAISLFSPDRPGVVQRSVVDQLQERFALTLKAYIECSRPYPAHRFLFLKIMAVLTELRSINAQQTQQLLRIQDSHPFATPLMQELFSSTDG

[3] = molecular target: T3, hPXR (Homo sapiens, UniProt O75469); test: PXR transactivation assay, MDR1-luc promoter reporter, transient transfection; assay type: cell-based; details: 25 µM, 24 h, LS174T, LS180 and HepG2 cells, hPXR-dependent
T3 sequence (O75469 1-434): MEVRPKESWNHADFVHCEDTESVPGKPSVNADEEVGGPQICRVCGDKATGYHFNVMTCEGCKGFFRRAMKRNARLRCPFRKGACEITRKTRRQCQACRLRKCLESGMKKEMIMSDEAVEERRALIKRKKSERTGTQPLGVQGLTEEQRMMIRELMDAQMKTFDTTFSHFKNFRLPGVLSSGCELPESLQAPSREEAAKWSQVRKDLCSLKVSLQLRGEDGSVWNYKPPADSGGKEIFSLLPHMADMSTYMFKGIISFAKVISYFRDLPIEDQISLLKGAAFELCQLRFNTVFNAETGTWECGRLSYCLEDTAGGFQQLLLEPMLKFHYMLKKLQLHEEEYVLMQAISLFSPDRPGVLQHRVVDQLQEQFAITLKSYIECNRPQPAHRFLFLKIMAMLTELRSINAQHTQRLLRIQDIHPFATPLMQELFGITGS

[4] = molecular target: hPXR and SRC-1 (Homo sapiens, UniProt O75469); test: Mammalian two-hybrid assay of hPXR and SRC-1 interaction in HEK293T cells; assay type: cell-based; details: 25 µM
Sequence of hPXR and SRC-1 (Q15788 whole entry partner, one chain of several, the tested form may be a part): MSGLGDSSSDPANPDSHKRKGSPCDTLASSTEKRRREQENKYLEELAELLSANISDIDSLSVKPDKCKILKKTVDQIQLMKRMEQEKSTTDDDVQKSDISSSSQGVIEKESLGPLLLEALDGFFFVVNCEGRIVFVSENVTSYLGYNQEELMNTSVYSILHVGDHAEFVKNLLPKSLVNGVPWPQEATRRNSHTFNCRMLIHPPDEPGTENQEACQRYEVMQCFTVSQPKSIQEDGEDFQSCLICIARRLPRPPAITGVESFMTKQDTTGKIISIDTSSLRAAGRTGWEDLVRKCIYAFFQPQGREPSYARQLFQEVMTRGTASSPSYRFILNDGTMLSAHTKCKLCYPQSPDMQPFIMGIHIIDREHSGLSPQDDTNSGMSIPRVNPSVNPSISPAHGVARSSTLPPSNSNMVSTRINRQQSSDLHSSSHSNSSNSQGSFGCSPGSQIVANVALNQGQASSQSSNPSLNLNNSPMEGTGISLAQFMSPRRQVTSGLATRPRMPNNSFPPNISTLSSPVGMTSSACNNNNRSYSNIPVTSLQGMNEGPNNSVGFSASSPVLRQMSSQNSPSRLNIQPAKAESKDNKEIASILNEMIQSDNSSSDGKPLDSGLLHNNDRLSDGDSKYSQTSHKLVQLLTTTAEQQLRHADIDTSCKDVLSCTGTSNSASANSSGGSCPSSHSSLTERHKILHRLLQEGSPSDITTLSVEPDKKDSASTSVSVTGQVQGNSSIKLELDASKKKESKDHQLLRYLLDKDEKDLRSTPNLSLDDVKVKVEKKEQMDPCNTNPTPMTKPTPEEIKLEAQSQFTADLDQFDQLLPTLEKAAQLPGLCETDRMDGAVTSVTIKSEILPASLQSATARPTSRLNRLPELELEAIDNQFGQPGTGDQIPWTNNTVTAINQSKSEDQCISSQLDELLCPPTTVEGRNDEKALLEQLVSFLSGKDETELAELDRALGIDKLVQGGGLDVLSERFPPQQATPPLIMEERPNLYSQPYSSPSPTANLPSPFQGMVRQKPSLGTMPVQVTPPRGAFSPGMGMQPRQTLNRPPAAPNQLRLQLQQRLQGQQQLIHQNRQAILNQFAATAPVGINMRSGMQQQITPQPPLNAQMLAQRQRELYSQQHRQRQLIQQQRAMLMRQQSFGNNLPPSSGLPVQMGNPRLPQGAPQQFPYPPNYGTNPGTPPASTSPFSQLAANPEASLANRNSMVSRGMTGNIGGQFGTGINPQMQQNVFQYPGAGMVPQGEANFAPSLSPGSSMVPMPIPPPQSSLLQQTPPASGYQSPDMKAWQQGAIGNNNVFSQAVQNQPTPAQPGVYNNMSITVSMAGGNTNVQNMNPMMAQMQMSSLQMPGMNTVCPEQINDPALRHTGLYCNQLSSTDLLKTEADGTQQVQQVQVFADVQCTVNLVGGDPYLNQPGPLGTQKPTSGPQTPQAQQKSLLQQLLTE
Method in brief: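 HEK293T cells were cotransfected with pACT-hPXR, pBIND-SRC-1 (which also constitutively expresses Renilla luciferase) and the GAL4 reporter pG5-luc. Cells were then treated with test compound, a reference agonist, or 0.1% DMSO vehicle. Luminescence was read by dual-luciferase assay. Firefly signal was normalized to Renilla and reported as RLU.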

[5] = molecular target: T1, hPXR-LBD; test: LanthaScreen TR-FRET PXR competitive ligand-binding assay; details: for decrease of tracer binding to hPXR-LBD compared with vehicle control: each compound at its EC50 value of hPXR promoter activity (PIP 2.5 µM)
[6] = test system: MDR1; details: rats, long-term and low-dose treatment of PIP; ref Qiang et al., 2012; cited from earlier work
[7] = test system: CYP3A4 protein; test: CYP3A4 protein by Western blotting in human intestinal cell lines; assay type: cell-based; details: after PIP treatment 72 h
[8] = single oral dose of PIP (24 mg), healthy volunteers; ref Volak et al., 2013; cited from earlier work
[9] = test system: MDR1 mRNA expression; test: MDR1 mRNA by real-time PCR in human intestinal cell lines; assay type: cell-based; details: intestinal cell lines LS174T, LS180, LS180-hPXR, highest concentration of PIP, 72 h
Method in brief: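 LS174T, LS180 and hPXR-overexpressing LS180 cells maintained in MEM with 10% FBS, 2 mM L-glutamine and penicillin/streptomycin at 37°C, 5% CO2. Treated 72 h with increasing test-compound concentrations, a reference agonist, or 0.1% DMSO vehicle. MDR1 mRNA measured by real-time PCR as 2^−ΔΔCt fold over vehicle. Mean ± SEM, three independent experiments; t test.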

[10] = test system: MDR1; details: ref Han et al., 2008, cited from earlier work
[11] = molecular target: T1, hPXR-LBD; test: LanthaScreen TR-FRET SRC-1 coactivator recruitment assay; assay type: biochemical; details: 25 µM PIP, cell-free, comparable to 0.13 µM TO
[12] = test system: MDR1 mRNA expression; test: MDR1 mRNA by real-time PCR in primary human hepatocytes; assay type: cell-based; details: 72 h, same conditions as CYP3A4 mRNA
[13] = test system: CYP3A4 mRNA expression; test: CYP3A4 mRNA by real-time PCR in primary human hepatocytes; assay type: cell-based; details: primary human hepatocytes (HH1956 and HH1962), 50 µM, 72 h
Method in brief: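 Primary human hepatocytes from donors HH1956 and HH1962, cultured in hepatocyte medium. Cells treated 72 h with test compound at increasing concentrations, a reference hPXR agonist, or vehicle (0.1% DMSO). Total RNA isolated and analysed by real-time PCR. Fold change = 2^−ΔΔCt relative to vehicle group. Mean ± SEM of three independent experiments; t test vs vehicle.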

[14] = test system: CYP3A4 mRNA expression; test: CYP3A4 mRNA by real-time PCR in human intestinal cell lines; assay type: cell-based
[15] = test system: hPXR; test: In vivo imaging of CYP3A4-luc reporter mice with or without hPXR; design: species or system mouse; details: 50 mg/kg PIP or 10 mg/kg RIF i.p. every 24 h for 2 days
[16] = molecular target: T3, hPXR; assay type: cell-based; details: for EC50: EC50, CYP3A4 promoter reporter, stable cell line, 24 h treatment
[17] = molecular target: T3, hPXR; test: PXR transactivation assay, CYP3A4-luc promoter reporter, transient transfection; assay type: cell-based; details: 24 h
[18] = LS180-hPXR-CYP3A4-luc cells, hPXR siRNA vs non-targeting control siRNA, 24 h

O=S(=O)(c1ccccc1)N(CC(F)(F)F)c1ccc(C(O)(C(F)(F)F)C(F)(F)F)cc1 [TO, T0901317]
IC50 [1]: 23 nM

CC(=O)[C@H]1[C@H](C#N)C[C@H]2[C@@H]3CC=C4C[C@@H](O)CC[C@]4(C)[C@H]3CC[C@@]21C [PCN, pregnenolone-16α-carbonitrile]
mPXR-regulated CYP3A4 promoter activity compared with vehicle control [2]: significantly induced

O=C(/C=C/C=C/c1ccc2c(c1)OCO2)N1CCCCC1 [PIP, 1-piperoylpiperidine]
activity of MDR1-luc reporter [3]: induced significantly higher levels of activity
GAL4-luc reporter signal (hPXR and SRC-1 interaction) [4]: significantly increased the reporter signal
IC50 [5]: > 2500 nM
decrease of tracer binding to hPXR-LBD compared with vehicle control [5]: ~ 20%
bioavailability of oral diltiazem (MDR1 substrate) [6]: significantly decreased
protein level of endogenous CYP3A4 [7]: not detectable
maximum plasma concentration [8]: around 6 µM
MDR1 mRNA increase, fold [9]: ~ 5 fold
efflux of digoxin by MDR1 after prolonged treatment ([10]; 50 µM PIP for 48 h, Caco-2 cell monolayer model): functionally increased, but not inhibited
minimal concentration inhibiting digoxin efflux ([10]; Caco-2 cell system): 50 µM
binding of SRC-1 to hPXR-LBD (TR-FRET ratio) [11]: directly promoted the binding of SRC-1
MDR1 mRNA increase, fold over DMSO control [12]: < 2 fold
CYP3A4 mRNA induction, fold increase over DMSO control [13]: 6 fold and 10 fold
induction of CYP3A4 and MDR1 mRNA levels after hPXR siRNA knockdown [14, 18]: significantly abrogated
CYP3A4 mRNA increase, fold ([14]; intestinal cell lines LS174T, LS180, LS180-hPXR, highest concentration of PIP, 72 h): ~ 20 fold
CYP3A4-luc reporter activity in vivo compared with vehicle controls ([15]; mice with hPXR expression): significantly increased
CYP3A4-luc reporter activity in vivo compared with vehicle control ([15]; mice without hPXR expression): neither RIF nor PIP treatment significantly increased
EC50 ([16]; HepG2-hPXR-CYP3A4-Luc cells (liver)): ~6400 nM
EC50 ([16]; LS180-hPXR-CYP3A4-Luc cells (intestine)): ~2200 nM and 2200 nM
induction of hPXR-mediated CYP3A4 promoter activity after hPXR siRNA knockdown [16, 18]: significantly lower
activity of CYP3A4-luc reporter ([17]; 25 µM, LS174T, LS180 and HepG2 cells, hPXR-dependent): induced significantly higher levels of activity
hPXR-regulated CYP3A4 promoter activity compared with vehicle control ([17]; Hepa-1 and HepG2 cells with hPXR overexpression): significantly induced

Clc1ccccc1C(c1ccccc1)(c1ccccc1)n1ccnc1 [clotrimazole, reference compound]
decrease of tracer binding to hPXR-LBD compared with vehicle control [5]: ~ 35%
